Measured values as given in publication PMC8897028 (Acta Pharmaceutica Sinica. B, 2021).

Assays:
Type in all cases: cell-based
hTRPV3 = target: T1, hTRPV3 (Homo sapiens, UniProt Q8NET8); experiment: whole-cell patch-clamp of hTRPV3 currents expressed in HEK293 cells; settings: for inhibition of hTRPV3 channel current activated by 2-APB: compound 50 μmol/L, agonist 2-APB 50 μmol/L, n = 5; for Hill coefficient: inhibition of hTRPV3 currents evoked by 2-APB 50 μmol/L
T1 sequence (Q8NET8 1-790): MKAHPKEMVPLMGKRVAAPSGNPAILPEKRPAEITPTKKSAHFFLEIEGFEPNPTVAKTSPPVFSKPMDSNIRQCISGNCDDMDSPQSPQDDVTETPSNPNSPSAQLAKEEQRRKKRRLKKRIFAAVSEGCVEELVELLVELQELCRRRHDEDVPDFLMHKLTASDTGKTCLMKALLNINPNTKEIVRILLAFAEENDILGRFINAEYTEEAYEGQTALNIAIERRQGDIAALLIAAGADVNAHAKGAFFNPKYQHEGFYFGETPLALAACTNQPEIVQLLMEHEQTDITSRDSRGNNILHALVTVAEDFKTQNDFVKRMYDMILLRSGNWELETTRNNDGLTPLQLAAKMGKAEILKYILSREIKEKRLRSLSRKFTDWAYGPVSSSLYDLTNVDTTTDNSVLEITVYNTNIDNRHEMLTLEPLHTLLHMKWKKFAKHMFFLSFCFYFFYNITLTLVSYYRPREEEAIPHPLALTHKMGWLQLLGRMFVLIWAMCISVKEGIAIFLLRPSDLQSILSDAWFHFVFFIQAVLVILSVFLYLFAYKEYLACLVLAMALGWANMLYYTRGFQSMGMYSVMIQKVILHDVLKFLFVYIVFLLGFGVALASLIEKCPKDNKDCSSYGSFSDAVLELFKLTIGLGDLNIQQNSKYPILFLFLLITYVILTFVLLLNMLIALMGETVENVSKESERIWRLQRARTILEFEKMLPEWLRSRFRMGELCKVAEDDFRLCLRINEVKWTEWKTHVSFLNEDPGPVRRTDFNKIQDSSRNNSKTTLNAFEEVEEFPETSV
Summary of the method: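 Whole-cell currents were recorded from hTRPV3-transfected HEK293 cells (EGFP-identified, 18 h post-transfection) at 22–24 °C. Cells were held at 0 mV and ramped from −100 to +100 mV over 500 ms every 2 s. Currents were activated by 50 μmol/L 2-APB; test compound was added at 50 μmol/L or at 0.01–100 μmol/L. Outward current at +80 mV was fitted to a Hill equation for IC50; n = 5–8.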

hTRPV1 = hTRPV1 (Homo sapiens, UniProt Q8NER1); experiment: whole-cell patch-clamp of TRPV1 currents in HEK293 cells; settings: compound 50 μmol/L; current induced by capsaicin 1 μmol/L
Summary of the method: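 Human channel cDNAs were transiently transfected into HEK293 cells with Lipofectamine 2000. EGFP-positive cells were recorded whole-cell 18 h later at 22–24 °C with ~4.0 MΩ fire-polished pipettes. Cells were held at 0 mV with 500-ms ramps from −100 to +100 mV every 2 s. Test compound in perfusion solution was co-applied with agonist, and average current inhibition was summarised; n = 4–6.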

mTRPV3 T665A = target: T2, mTRPV3 T665A (Mus musculus, UniProt Q8K424, T665A); experiment: whole-cell patch-clamp of mTRPV3 T665A mutant in HEK293 cells; settings: compound 50 μmol/L; 2-APB; compared with WT mTRPV3
T2 sequence (Q8K424 1-791 T665A): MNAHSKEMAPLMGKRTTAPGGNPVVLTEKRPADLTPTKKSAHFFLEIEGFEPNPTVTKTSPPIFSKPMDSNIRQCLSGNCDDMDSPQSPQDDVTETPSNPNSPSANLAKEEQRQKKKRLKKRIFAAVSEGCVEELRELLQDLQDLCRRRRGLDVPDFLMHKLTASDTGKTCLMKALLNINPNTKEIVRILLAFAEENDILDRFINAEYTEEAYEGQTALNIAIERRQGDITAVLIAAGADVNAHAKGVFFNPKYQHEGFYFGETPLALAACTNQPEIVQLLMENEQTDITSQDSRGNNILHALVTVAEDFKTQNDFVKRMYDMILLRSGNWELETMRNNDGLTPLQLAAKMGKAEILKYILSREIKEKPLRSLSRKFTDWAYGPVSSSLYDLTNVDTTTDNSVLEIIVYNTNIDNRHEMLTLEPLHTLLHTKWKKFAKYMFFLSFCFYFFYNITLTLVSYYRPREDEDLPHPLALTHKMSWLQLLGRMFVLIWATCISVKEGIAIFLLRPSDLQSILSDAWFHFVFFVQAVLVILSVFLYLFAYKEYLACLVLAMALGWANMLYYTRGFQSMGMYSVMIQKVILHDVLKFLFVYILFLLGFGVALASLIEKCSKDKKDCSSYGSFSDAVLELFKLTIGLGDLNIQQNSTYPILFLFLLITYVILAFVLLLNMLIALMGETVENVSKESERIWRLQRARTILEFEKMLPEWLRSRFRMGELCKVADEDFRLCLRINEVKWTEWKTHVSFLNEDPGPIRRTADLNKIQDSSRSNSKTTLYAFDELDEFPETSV
Summary of the method: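 Mouse Trpv3 point mutants were made by site-directed mutagenesis, sequence-verified, and transiently expressed in HEK293 cells alongside wild-type mTRPV3. Whole-cell ramp recordings (−100 to +100 mV, 500 ms, holding 0 mV) were made at 22–24 °C. Currents were activated by 2-APB, and inhibition by 50 μmol/L test compound in the presence of 2-APB was compared with wild type; n = 3–8.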

Sequence of hTRPV1 (Q8NER1 whole entry, the tested form may be a part): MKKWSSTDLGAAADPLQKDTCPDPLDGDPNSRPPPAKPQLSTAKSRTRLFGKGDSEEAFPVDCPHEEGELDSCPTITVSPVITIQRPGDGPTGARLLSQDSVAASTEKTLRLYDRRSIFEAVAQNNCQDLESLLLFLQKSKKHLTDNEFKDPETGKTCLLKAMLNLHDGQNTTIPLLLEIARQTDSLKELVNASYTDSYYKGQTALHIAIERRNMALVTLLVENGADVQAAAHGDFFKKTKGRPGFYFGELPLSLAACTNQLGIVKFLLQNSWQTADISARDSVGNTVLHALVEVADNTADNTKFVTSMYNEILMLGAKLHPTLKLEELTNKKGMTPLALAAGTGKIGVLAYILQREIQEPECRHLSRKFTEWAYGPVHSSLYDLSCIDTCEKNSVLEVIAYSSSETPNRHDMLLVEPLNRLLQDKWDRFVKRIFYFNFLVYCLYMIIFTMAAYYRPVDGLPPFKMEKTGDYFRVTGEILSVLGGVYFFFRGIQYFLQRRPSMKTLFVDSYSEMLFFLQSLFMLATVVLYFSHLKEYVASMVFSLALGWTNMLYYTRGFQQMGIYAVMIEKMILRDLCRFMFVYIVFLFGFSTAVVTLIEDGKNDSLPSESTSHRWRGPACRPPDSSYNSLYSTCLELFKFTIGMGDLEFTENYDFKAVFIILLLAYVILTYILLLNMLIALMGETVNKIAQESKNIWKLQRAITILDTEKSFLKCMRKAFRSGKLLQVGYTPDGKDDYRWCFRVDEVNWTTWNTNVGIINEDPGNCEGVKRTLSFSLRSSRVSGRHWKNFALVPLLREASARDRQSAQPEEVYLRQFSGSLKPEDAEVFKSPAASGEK

Structure (SMILES)	inhibition of hTRPV3 channel current activated by 2-APB (hTRPV3)	Hill coefficient (hTRPV3)	inhibition of TRPV1 currents (hTRPV1)	effect of mutation on compound-induced inhibition of mTRPV3 currents (mTRPV3 T665A)	better potency of IAB versus IAA (hTRPV3; from hTRPV3 IC50 values) [fold]
O=C(/C=C/c1ccc(O)c(O)c1)O[C@@H]1C[C@](O)(C(=O)O)C[C@@H](OC(=O)/C=C/c2ccc(O)c(O)c2)[C@H]1O [IAA, isochlorogenic acid A]	about 80.8 ± 2.1%	0.50	no obvious inhibition	no obvious effect	–
O=C(/C=C/c1ccc(O)c(O)c1)O[C@@H]1[C@H](O)C[C@@](O)(C(=O)O)C[C@H]1OC(=O)/C=C/c1ccc(O)c(O)c1 [IAB, isochlorogenic acid B]	~86.4 ± 3.3%	0.53	no obvious inhibition	no obvious effect	3
